KCNK3 block = human KCNK3 channel inhibition, primary screen | CHO-KCNK3 thallium flux, FluxOR fluorescence; stronger effect = lower value | hit rate 0.84% among 340,000 | O14649 | B-score at 10 µM;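 active means B-score under library mean minus 4 SD, starting fluorescence ratio at most library mean plus 5 SD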;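 further: more negative B-score means stronger inhibition of thallium flux through KCNK3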
KCNQ1 act = human KCNQ1 channel potentiation or activation; P51787; CHO-K1 KCNQ1, thallium flux FluxOR fluorescence; stronger effect = higher value; B-score at 10 µM; hit rate 0.35% among 310,000; AID 2648;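 active means fluorescence ratio B-score, a plate-corrected score, at least three library SD, with initial intensity B-score within 5 SD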
Target sequence (P51787 whole entry, looked up): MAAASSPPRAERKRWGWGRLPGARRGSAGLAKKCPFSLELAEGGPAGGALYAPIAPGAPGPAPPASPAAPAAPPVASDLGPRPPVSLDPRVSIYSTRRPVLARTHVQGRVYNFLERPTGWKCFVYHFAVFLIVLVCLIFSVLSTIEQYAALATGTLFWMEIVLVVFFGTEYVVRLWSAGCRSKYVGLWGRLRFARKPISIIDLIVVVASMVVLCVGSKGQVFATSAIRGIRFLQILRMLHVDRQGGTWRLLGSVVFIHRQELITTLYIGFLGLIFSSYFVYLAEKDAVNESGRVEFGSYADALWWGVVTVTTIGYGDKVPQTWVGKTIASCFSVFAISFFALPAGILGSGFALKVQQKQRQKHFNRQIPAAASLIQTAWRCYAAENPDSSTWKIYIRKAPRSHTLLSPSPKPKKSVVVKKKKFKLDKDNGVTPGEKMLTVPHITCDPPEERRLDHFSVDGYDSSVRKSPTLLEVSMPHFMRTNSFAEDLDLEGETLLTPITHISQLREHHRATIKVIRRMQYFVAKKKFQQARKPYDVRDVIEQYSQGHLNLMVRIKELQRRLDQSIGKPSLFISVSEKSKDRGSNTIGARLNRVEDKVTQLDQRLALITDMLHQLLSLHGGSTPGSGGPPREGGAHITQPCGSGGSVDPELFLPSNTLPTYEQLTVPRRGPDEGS
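System: Stable KCNQ1 CHO-K1 line | Incubation: 90 min dye loading and 20 min compound exposure, both at room temperature | Measure: Ratio B score | Medium: Assay buffer for compound exposure, DMSO matched across wells | Compound dosing: Single-concentration screen | Probe or stimulus: K+/Tl+ depolarizing stimulus | Measured by: Kinetic FluxOR fluorescence, 10 s baseline plus 110 s post-stimulus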
Kir21 block = blocks the mouse Kir2.1 inward-rectifier potassium channel | hit rate 0.85% among 310,000 | P35561 | HEK293-Kir2.1, FluxOR thallium flux fluorescence; stronger effect = lower value | B-score at 10 µM;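 active means fluorescence ratio B-score at or below minus 3 SD of library scores, with starting-brightness B-score within 2 SD, cut at about -4.2 in these data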;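 further: channel flux triggered by added potassium and thallium sulfate stimulus; B-score of peak minus minimum fluorescence over baseline after thallium stimulus; more negative B-score means stronger Kir2.1 block with less thallium influx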
KCNK9 block = inhibitors of human KCNK9 two-pore domain potassium channel; Q9NPC2; hit rate 1.2% among 310,000; HEK293 KCNK9, FluxOR thallium flux fluorescence; stronger effect = lower value; AID 488922; B-score at 10 µM;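 active means ratio B-score over 3 SD below the library mean, with starting fluorescence within 5 SD of its mean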;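 further: negative B-score means less thallium flux so channel inhibition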
KCNQ1 inh = inhibitors of human KCNQ1 potassium channel. CHO-K1 KCNQ1, FluxOR thallium flux fluorescence; stronger effect = higher value. B-score at 10 µM. hit rate 1.3% among 310,000;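 active means compounds whose thallium flux B-score, printed positive for inhibition, exceeds three library SD while starting fluorescence stays within three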;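 further: channel opened by potassium depolarization with thallium stimulus after 20 min compound exposure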
hERG rescue = hERG (human) protection from proarrhythmic block; activation (rescue from dofetilide block), less the hit threshold, % at 10 µM; Q12809; CHO-hERG, FluxOR thallium flux, dofetilide IC70 present; hit rate 0.51% among 310,000;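 active means activation above the mean of controls blocked by dofetilide plus 5 SD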;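 further: thallium influx through hERG after potassium depolarization seen as dye fluorescence rise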
KCNQ1 block val = confirmation of human KCNQ1 potassium channel inhibitors. shares compounds with KCNQ1 inh. KCNQ1 cell line, FluxOR thallium flux fluorescence. inhibition, % at 10 µM. hit rate 93% among 1,600. AID 588353;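 active means primary screen active, with duplicate mean exceeding buffer control mean plus 3 SD of buffer wells, cut at about 28% in these data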;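 further: 0% = buffer control ratio and 100% = XE991 inhibitor control ratio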
CHO Tl flux = activity in parental CHO cells lacking KCNQ1; shares compounds with KCNQ1 inh; parental CHO-K1, FluxOR thallium flux fluorescence ratio; stronger effect = lower value; zero means no signal rise above baseline; fluorescence ratio (Tl flux) at 10 µM; hit rate 21% among 1,600; AID 588366;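 active means mean of duplicate thallium-flux fluorescence ratios in parental host cells more than 5 SD below the buffer control mean, cut at about 0.38 in these data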;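 further: ratio is peak minus minimum fluorescence divided by baseline fluorescence; actives read low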
KCNQ1 ephys val = human KCNQ1 inhibition validated by electrophysiology; shares compounds with KCNQ1 inh; calls only at 10 µM; KCNQ1-CHO cells, automated patch clamp current; hit rate 20% among 490; AID 624120;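 active means KCNQ1 current drop exceeding 3 SD of negative control wells, seen in both duplicate runs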;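 further: steady state current during a 2 s step from -80 to +40 mV; negative values mean current inhibition and positive values mean potentiation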
KCNQ2 spec = KCNQ1 inhibitor that also blocks rat KCNQ2 channel; hit rate 71% among 1,600; shares compounds with KCNQ1 inh; KCNQ2 cells, FluxOR thallium flux fluorescence; inhibition, % at 10 µM;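 active means mean percent inhibition of the KCNQ2 thallium signal more than 5 SD above the buffer-only control wells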;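 further: KCNQ2 expressed in CHO cells; 0% = buffer control wells and 100% = XE-991 inhibitor control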
KCNQ1 KCNE1 spec = human KCNQ1/KCNE1 inhibition in KCNQ1 specificity screen. shares compounds with KCNQ1 inh. KCNQ1/KCNE1 cells, FluxOR thallium flux fluorescence. inhibition, % at 10 µM. hit rate 77% among 1,600. AID 652147;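 active means mean percent inhibition of duplicate wells above the buffer-only control mean plus 3 SD of those controls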;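 further: 0% = buffer only wells and 100% = XE-991 inhibitor control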
Numbers without * were called inactive; i = inactive; . = no result shown; + = active, no number. Most compounds without a hit are left out; they make up all but 3.8% or so of the library.

SMILES	KCNK3 block	KCNQ1 act	Kir21 block	KCNK9 block	KCNQ1 inh	hERG rescue	KCNQ1 block val	CHO Tl flux	KCNQ2 spec	KCNQ1 KCNE1 spec	others
O=C(Nc1ccc(Br)cc1)c1ccc(F)c(S(=O)(=O)NCc2cccs2)c1	i	i	-0.16	i	7*	-18.0	140.5*	0.519	92.3%*	130.0%*
CCOC(=O)C1=C(C)N=c2s/c(=C\c3ccc(O)c([N+](=O)[O-])c3)c(=O)n2C1c1ccccc1OC (stereo unspecified)	i	i	0.85	i	18*	-3.1	143.5*	0.301*	109.0%*	+
CC(C)Cn1c(N)c(C(=O)COC(=O)CC23CC4CC(CC(C4)C2)C3)c(=O)n(C)c1=O	i	i	0	i	12*	-16.6	143.5*	0.297*	124.0%*	186.0%*
O=C(Nc1cccc(Cl)c1)Nc1ccnc(-c2cccnc2)n1	i	i	-2.75	i	6*	-9.2	73.5*	0.522	i	i
CC(NC(=O)CN(C)Cc1cccc(Cl)c1)c1ccccc1 (stereo unspecified)	i	i	-1.91	i	i	-10.6	.	.	.	.
CCSC1=C(C#N)C(c2cccs2)C(C(=O)OC)=C(C)N1 (stereo unspecified)	i	i	-4.04	i	i	-3.3	.	.	.	.
CC(NC(=S)Nc1ccc(OC(F)F)c(Cl)c1)C(C)(C)C (stereo unspecified)	i	i	-0.45	i	8*	-16.2	60.5*	0.491	i	36.0%*
CCOC(=O)c1sc(NC(=O)CSc2ncn(-c3ccccc3)n2)nc1C	i	i	0.44	i	16*	-7.7	26.5*	0.518	i	i
Fc1ccc2[nH]c3c(NCc4ccccc4)ncnc3c2c1	i	i	-2.46	i	7*	-23.5	149.5*	0.404	73.0%*	75.5%*	KCNQ1 ephys val=i
CS(=O)(=O)c1ncc(Cl)c(C(=O)Nc2ccc(N3CCOCC3)cc2)n1	i	i	-3.94	i	7*	-27.4	73.0*	0.414	92.3%*	108.0%*
Cc1ccc(NC(=O)/C(=C/c2cccc([N+](=O)[O-])c2)NC(=O)C2CCCCC2)c(C)c1	i	i	2.71	i	i	-9.5	.	.	.	.
Cc1ccc(NC(=O)NNC(=O)COc2ccc(Cl)cc2)cc1	i	i	1.81	i	i	-4.7	.	.	.	.
COc1ccccc1NC(=O)CN1CCC(n2c(C)nc3cc(F)ccc32)CC1	i	i	-0.61	i	8*	-12.6	116.5*	0.441	96.7%*	98.0%*	KCNQ1 ephys val=i
O=C(Nc1cccc(Cl)c1)Nc1ccc(Br)cc1F	i	i	-0.1	i	9*	-12.8	52.0*	0.553	i	i
CC(Oc1ccc(F)cc1)C(=O)Nc1cc(S(=O)(=O)N2CCCCC2)ccc1N1CCN(C)CC1 (stereo unspecified)	i	.	.	.	.	.	.	.	.	.
O=c1c2sc3nc(N4CCOCC4)c4c(c3c2ncn1CCc1ccccc1)CCCC4	i	i	1.03	i	9*	-10.5	102.5*	0.445	92.0%*	103.0%*	KCNQ1 ephys val=i
CC1(C)Cc2c(cnn2-c2ccc(F)cc2)C(NC(=O)C2CCC2)C1 (stereo unspecified)	i	i	-0.53	i	8*	-5.7	103.0*	0.455	70.0%*	111.5%*	KCNQ1 ephys val=+
O=c1oc2ccccc2n1Cc1cccc(Cl)c1	i	i	-0.3	i	i	-3.3	.	.	.	.
CCCCCCCCOC(=O)c1nc(Cl)c(Cl)c(N)c1Cl	i	i	-2.38	i	7*	-8.9	101.0*	0.46	65.0%*	126.5%*	KCNQ1 ephys val=i
COCCNC(=O)/C(C#N)=C/c1cccs1	i	i	-0.85	i	i	-8.4	.	.	.	.
Oc1cc2ccccc2cc1-c1n[nH]c(=S)o1	i	i	-0.19	i	7*	-10.1	0.0	0.631	i	i
COc1ccccc1NC(=O)CN1CCN(C2c3ccccc3-c3ccccc32)CC1	i	i	-0.02	i	7*	-5.5	107.5*	0.417	100.0%*	155.0%*	KCNQ1 ephys val=i
CCc1nc2ccccc2nc1N1CCN(S(=O)(=O)c2ccc(Cl)cc2)CC1	i	i	0.18	i	i	-4.0	.	.	.	.
CCc1ccc(S(=O)(=O)/N=C2\C=C(NS(=O)(=O)c3ccccc3)C(=O)c3ccccc32)cc1	i	i	1.93	i	12*	-11.3	97.0*	0.453	78.7%*	94.0%*	KCNQ1 ephys val=+
Cn1c2ccccc2c2cc(/C=N/NC(=O)c3cc(O)ccc3O)ccc21	i	i	-0.14	i	i	-35.7	.	.	.	.
SMILES	KCNK3 block	KCNQ1 act	Kir21 block	KCNK9 block	KCNQ1 inh	hERG rescue	KCNQ1 block val	CHO Tl flux	KCNQ2 spec	KCNQ1 KCNE1 spec	others
COc1ccc(N(CC(O)Cn2c3ccccc3c3ccccc32)S(=O)(=O)c2ccccc2)cc1 (stereo unspecified)	i	i	0.98	-7.49*	11*	-8.4	107.0*	0.474	i	148.5%*	KCNQ1 ephys val=i
COC(=O)c1cc(S(=O)(=O)C(C)C)c(S(C)=O)s1 (stereo unspecified)	i	i	0.32	i	i	-5.3	.	.	.	.
O=C(CN1CCC(C(O)(c2ccccc2)c2ccccc2)CC1)Nc1cc(Cl)ccc1Cl	i	i	0	i	i	-7.4	.	.	.	.
O=C(CN(C(=O)CCC(=O)Nc1nccs1)c1ccc(F)c(Cl)c1)NCc1ccco1	i	i	-0.82	i	i	-1.7	.	.	.	.
CC(C)(C)Cn1c(=O)[nH]c(=O)c2cc([N+](=O)[O-])cnc21	i	i	0.63	i	i	-6.2	.	.	.	.
O=S(=O)(c1ccccc1)N1c2cc(Cl)ccc2Oc2nc3ccccc3nc21	i	i	-0.99	i	8*	-7.6	109.0*	0.365*	99.7%*	146.5%*
O=C(c1ccco1)N1CCN(c2ncnc3scc(-c4cccs4)c23)CC1	i	i	-0.43	i	i	-11.1	.	.	.	.
Cc1ccc(-c2c[n+](CC(=O)Nc3nc(-c4ccc(F)cc4)cs3)c3n2CCC3)cc1	i	i	0.32	i	i	-12.9	.	.	.	.
O=C(c1ccc([N+](=O)[O-])cc1Cl)N1CCN(c2ccccn2)CC1	i	i	1.16	i	i	-4.8	.	.	.	.

Source: PubChem (Johns Hopkins Ion Channel Center)
